The source of these data is PubChem BioAssay AID651999 (Sanford-Burnham Center for Chemical Genomics, 2013).

Structures are written as SMILES. Several values for one entry are separate records, joined by “and”; a condition that tells them apart may be missing. Equal values may be shown once. The whole screen tested about 360,000 compounds, of which about 1,400 (0.39%) were called active. The full list was thinned out, with actives kept by preference. Values without a mark were called inactive.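 The calls were made as follows: active = pattern-corrected inhibition above about 35%, with an unprinted fluorescence ratio check between 0.5 and 1.5 (limit read from the data, passing the limit was not always enough); inactive = the rest.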

In this test the target is COP9 signalosome complex subunit 5 (Homo sapiens) (UniProt Q92905). Briefly: inhibitors of CSN-mediated cullin deneddylation, primary screen, biochemical, fluorescence polarization, uHTS (AID 651999).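 Also: 0% = enzyme with substrate and 100% = substrate without enzyme.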 The conditions noted are these: Purified CSN, SCF-Nedd8-OG deneddylation, at 12.5 µM, hits give high values. An outline of the steps: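 Test system: purified human Csn5 enzyme expressed in HEK293T cells. Amount: 0.24 nM enzyme. Reagent: SCFSkp2-Nedd8OG substrate at 10 nM final. Schedule: 90 min incubation of compound, enzyme and substrate at room temperature. Detection: fluorescence polarization. Read-out: % inhibition of substrate cleavage by Csn5.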
Chain of COP9 signalosome complex subunit 5 (Homo sapiens) (Q92905 whole entry, looked up, one chain of several): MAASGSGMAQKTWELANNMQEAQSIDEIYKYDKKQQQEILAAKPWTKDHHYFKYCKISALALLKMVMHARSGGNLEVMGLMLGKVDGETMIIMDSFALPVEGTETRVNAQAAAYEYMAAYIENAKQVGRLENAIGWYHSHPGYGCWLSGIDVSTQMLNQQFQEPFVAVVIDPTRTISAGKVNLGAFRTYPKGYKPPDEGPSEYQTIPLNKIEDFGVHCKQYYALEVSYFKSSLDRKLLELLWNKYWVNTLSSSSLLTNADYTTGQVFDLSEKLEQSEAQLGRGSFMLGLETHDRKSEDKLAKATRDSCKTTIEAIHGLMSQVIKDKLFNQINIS
As for `COc1cccc(NC(=O)CN(C)C(=O)c2ccccc2CCc2ccccc2)c1`, the inhibition is 4.75%.
With `CN1CCN(CCCNC(=O)c2ccc(/C=C3\Oc4ccccc4N(Cc4ccc(Cl)cc4)C3=O)cc2)CC1`, the inhibition is 119% (active).
For `N#Cc1c(NC(=O)CCCN2C(=O)c3ccccc3C2=O)oc(-c2ccccc2)c1-c1ccccc1` the value was -3.56%; for `COc1ccc(CCN(Cc2cc3cccc(C)c3[nH]c2=O)C(=O)N2CCCC2)cc1OC`, 2.45%; for `O=C(Nc1ccc(C2CC2(Cl)Cl)cc1)c1cccc([N+](=O)[O-])c1` (stereo not given), -0.73%.
For `Cc1cc(F)ccc1S(=O)(=O)Nc1ncnc2scc(-c3ccc(F)cc3)c12` the value was 0.77%; for `Cn1c2ccccc2c2cc(/C=C(\NC(=O)c3ccccc3)C(=O)NCC(=O)O)ccc21`, 60.8% (active); for `Cc1nn(C)c(Cl)c1CN1CCC(Oc2ccc(C(=O)N3CCCC3)cc2)CC1`, -0.97%.
As for `COc1ccccc1CNC(=O)CCCNS(=O)(=O)c1cccc2nsnc12`, the figure is 1.39%; as for `Cc1ccc(NC(=O)COc2ccc(/C=N\NC(=O)c3cccnc3)cc2)cc1C`, 158% (active).
For the compound `COc1cccc2c1C(=O)c1c(O)c3c(c(O)c1C2=O)CC(O)(C(C)=NNC(=O)c1ccc(Cl)c(Cl)c1)CC3OC1CC(N)C(O)C(C)O1` (stereo not given), the inhibition was -72.5%.
As for `NC(=S)c1ccc(C(N)=S)o1`, the figure is 2.12%; as for `CC(C)C1CC2=C(C(=O)OC(C)(C)O2)C(c2ccc(F)cc2)O1` (stereo not given), 2.3%; as for `Cc1cccn2c(=O)c3cc(C(=O)NC4CCCCC4)sc3nc12`, 38.6% (active).
For `COc1ccc(OC)c(CNC(=O)CCc2nc(-c3cccs3)no2)c1` the value was 2.31%; for `CC(Oc1ccc(-c2ccccc2)c(F)c1)c1ccn(S(=O)(=O)c2cccc3ccccc23)n1` (stereo not given), 3.61%; for `O=C(CCC(=O)N1CCCC1)Nc1ccc([N+](=O)[O-])cc1`, -2.97%.
For `CC(=O)NCCn1c(SCC(=O)Nc2ccc(C)cc2)nc2ccccc2c1=O` the value was -2.03%.
Consider `Cc1ccc(-c2nnc(C)c(N3CC(C)OC(C)C3)n2)cc1` (stereo not given), for which the inhibition is 4.31%.
For `O=C(O)CC/C(=N\NC(=O)c1ccc(F)cc1)c1ccc(Br)cc1` the value was 51.7% (active).
For `COc1ccc(-n2nnc3c(=O)n(CC(=O)N4CCC(Cc5ccccc5)CC4)cnc32)cc1` the value was -0.9%; for `CC(NC(=O)C(=O)N/N=C/c1ccc(Cl)cc1)c1ccccc1` (stereo not given), -2.35%.
Consider `O=C1CSC(c2ccc(Cl)cc2)N1` (stereo not given), for which the inhibition is -5.2%.
On to `Cc1cc2nc(-c3ccc(Cl)cc3)c(Cc3cccc(F)c3)n2c(C)c1Br`, for which the inhibition is 3.52%.
As for `COc1ccccc1NC(=O)CCSc1nnc(-c2ccc(O)cc2)o1`, the figure is -8.49%.
As for `C=CCn1c(SCc2cccc(F)c2)nc2cc(C(=O)N3CCC(C(N)=O)CC3)ccc2c1=O`, the figure is 0.76%; as for `CCOC(=O)C1CCCN(CCSc2ccc(C)cc2)C1` (stereo not given), -0.91%.
As for `C/C(CC(=O)N1CCN(C=O)CC1)=N\NC(=O)c1ccc(Br)cc1`, the figure is -6.38%; as for `CCCN(CC1CC1)C(=S)NC(=O)c1ccccc1Br`, -6.61%.
On to `O=C(NCCc1ccccc1)C(=O)NCC1OCCN1S(=O)(=O)c1cccs1` (stereo not given), for which the inhibition is 0%.
Take `COc1cc(/C=C2/C(=O)NN(c3cccc(Cl)c3)C2=O)cc(Br)c1O`: the inhibition was 44.4% (active).
For `Cc1ccc(-n2nc3ccc(NC(=O)/C=C/c4ccco4)cc3n2)cc1C`, the inhibition was 62.3% (active).
For `CN(CC(=O)NC1CCCCC1)S(=O)(=O)c1cccc2cccnc12` the value was -6.5%.
As for `CCc1nn(CCCN2CCN(c3cccc(Cl)c3)CC2)c(=O)n1CCOc1ccccc1`, the figure is -4.47% and -2.79%.
As for `CCN(C(=O)Cc1c(C(=O)O)n(CC)c2ccccc12)c1ccccc1C`, the figure is -2.24%.
Take `Cc1ccccc1-n1nc(C)c2cc(C(=O)NC3CC3)sc21`: the inhibition was -0.46%.
For `CC1CC(C)CN(S(=O)(=O)c2cccc3nonc23)C1` (stereo not given) the value was 0.47%; for `COc1cc(CN(C)Cc2nc3cc(C(F)(F)F)ccc3c(=O)[nH]2)ccc1OC(F)F`, 5.3%; for `Cc1cc2nc(-c3ccc(F)cc3)c(Cc3ccsc3)n2c(C)c1Br`, -4.07%.
For `Cn1ccc(=Nc2ccc(NC(=O)c3ccc(N=c4ccn(C)c5ccc([N+](=O)[O-])cc45)cc3)cc2)cc1` the value was 114% (active); for `CCc1ccccc1OCC(=O)Nc1ccc2c(c1)OCCO2`, 1.42%.
Consider `CNC(=O)/C(C#N)=C/c1c(F)cccc1Cl`, for which the inhibition was -0.2%.
For `COc1ccc(NC(=O)C2CCC(CNc3c(N4CCCCC4)c(=O)c3=O)CC2)c(OC)c1` (stereo not given) the value was 1.79%; for `CCOc1cc(CNn2c(C)nnc2SCC(=O)NC(C)(C)C)ccc1OCC(=O)NC(C)(C)C`, 2.06%.
For `N#Cc1cc([N+](=O)[O-])ccc1Oc1cccc(/C=N/NC(=O)c2ccc(Cl)cc2)c1`, the inhibition is 1.22%.
On to `Cc1ccc(CNS(=O)(=O)c2ccc3c(c2)N(C)CCO3)cc1`, for which the inhibition was -2.61%.
For `Cc1ccc(Cc2cnc(N)s2)o1` the value was 36.5% (active); for `CCCNC(=O)C1(C)CCCN(Cc2cccc(C(F)(F)F)c2)C1` (stereo not given), 1.08%.
For `CCOC(=O)C1CCN(C(=O)CC2C(=O)N(Cc3ccccc3)C(C)c3nc4ccccc4n32)CC1` (stereo not given), the inhibition was 4.78%.
For `O=C(Cc1coc2ccc3ccccc3c12)NCc1cccs1` the value was -8.34%; for `C=CCSc1nc2c(c(=O)[nH]1)C(C(C)C)C(C#N)=C(N)O2` (stereo not given), -4.61%.
As for `O=C(Nc1ccncc1)c1cc(-c2ccccn2)nc2ccc(Br)cc12`, the figure is 51.3% (active).
Regarding `CN1/C(=c2/s/c(=C3/C(=O)N(c4ccccc4)NC3=Nc3ccccc3)n(C)c2=O)C(C)(C)c2ccccc21`, the inhibition is 41.7% (active).
For `COc1cccc(CN(C)CC(=O)Nc2sc3c(c2C#N)CCC3)c1` the value was 4.05%; for `C=CCn1c(=S)[nH]c2scc(-c3ccco3)c2c1=O`, 35.8% (active); for `CCN(CC(=O)NCC(=O)Nc1cccc(C)c1C)Cc1ccccc1`, 1.96%.
With `O=C(O[C@H]1[C@H](Cc2ccccc2)NS(=O)(=O)[C@H]2C[C@@H]3C=C[C@]12O3)c1ccc([N+](=O)[O-])cc1`, the inhibition was 0.94%.
As for `CCN(CC)C(=O)CSc1nnc(-c2ccc(S(=O)(=O)NCc3ccccc3Cl)cc2)o1`, the figure is -2.99%; as for `O=C(Oc1c(-c2ccco2)oc2ccccc2c1=O)c1cccnc1`, -1.72%.
For `CCC(CC)C(=O)Nc1cccc(C(=O)N2CCCC2)c1` the value was 2.19%.
As for `CC(C)N1CCC(NC(=O)Nc2ccccc2)CC1`, the figure is -2.66%; as for `O=C(O)C(c1ccccc1)N1C(=O)/C(=C\c2ccc(-c3cccc(Cl)c3)o2)SC1=S` (stereo not given), 93.7% (active); as for `O=C1NC2(CCCCC2)N=C1c1ccccc1`, -2.27%.
For the compound `COc1ccc(CCNC2=CC(=O)CC(C)(C)C2)cc1`, the inhibition was -5.48%.
As for `O=C(C(=O)N1CCc2ccccc2C1)c1c[nH]c2ccccc12`, the figure is 3.61%.
For `Cc1noc(C)c1S(=O)(=O)N(C)C[C@H]1Oc2ccc(NC(=O)C3CCCCC3)cc2C(=O)N([C@H](C)CO)C[C@@H]1C` the value was -5.26%; for `CC1(C)C=Cc2c(ccc3c2OC[C@@H](c2ccc(O)cc2O)C3)O1`, 1.92%; for `COc1cccc(/C=N/NC(=O)c2[nH]nc3c2CCc2ccccc2-3)c1O`, 67% (active).
As for `C/C(=N/NS(=O)(=O)c1ccccc1)c1ccc(NC(=O)C(F)(F)F)cc1`, the figure is -3.71%; as for `O=C(O)c1ccccc1NC(=S)NC(NC(=O)c1ccccc1[N+](=O)[O-])C(Cl)(Cl)Cl` (stereo not given), 0.72%; as for `O=C(Cc1ccccc1)Nc1c(C(=O)N2CCCCCC2)cnn1-c1ccccc1`, -1.5%.
For the compound `CC1CCN(S(=O)(=O)c2ccc(S(=O)(=O)NCc3ccco3)cc2)CC1`, the inhibition is 0.01%.
For `CC(=O)N1CCN(S(=O)(=O)c2c(F)cc(F)c(Cl)c2F)CC1` the value was -5.22%; for `N#C/C(=C\C1=C(N2CCOCC2)C(=C\c2ccccc2)/CC1)C(=O)Nc1ccccc1F`, 59.9% (active).
`CN1CCN(c2ccc(S(=O)(=O)N3CCOCC3)cc2NC(=O)CCc2ccccc2)CC1`: the inhibition is 2.64%.
For `COc1cc(/C=N\NC(=O)c2nonc2N)c(OC)cc1Br`, the inhibition is 3.66%.
As for `Cn1c2c(c(=O)n(C)c1=O)[C@@H]1c3c(ccc4ccccc34)OC[C@@H]1CO2`, the figure is 0.02%.
As for `Cc1noc(NS(=O)(=O)c2ccc(N3CC(O)=C(c4ccccc4)C3=N)cc2)c1C`, the figure is 2.49%.
As for `CCOC(=O)N1CCN(S(=O)(=O)N2CCCC(C(=O)NCCCN3CCC(C)CC3)C2)CC1` (stereo not given), the figure is 2.45%; as for `CC(C)C(=O)Nc1oc(-c2ccccc2)cc1C#N`, 5.77%; as for `COCCCn1c(C(=O)NC2CCCCC2)cc2c(=O)n3cccc(C)c3nc21`, -3.61%.
Take `C#CCOCCOCCOCCNc1nc(N2CCOCC2)nc(N2CCN(C(=O)[C@H](Cc3ccc(O)cc3)n3cc(CCO)nn3)CC2)n1`: the inhibition was -2.16%.
As for `O=C(O)CC(c1ccccc1F)N1Cc2ccccc2C1=O` (stereo not given), the figure is -0.99%.
For `COc1ccc(NC(=O)CSc2nnc(Cc3ccccc3)c(=O)n2N)cc1`, the inhibition is 2.76%.
For `CCOc1ccc(NC(=O)CN(C)CC(=O)NC(C)c2ccccc2)cc1OCC` (stereo not given) the value was 2.1%; for `Cc1ccc(CC2C(=O)N(c3ccc(F)cc3)C(=O)C2C)cc1` (stereo not given), -0.88%.
In the case of `CC(=O)c1nnn(-c2ccc(Cl)cc2C#N)c1C`, the inhibition was 0.92%.
For `COc1ccc(NC(=O)CSc2nc3ccccc3c(=O)n2C)cc1` the value was 81.7% (active); for `CN(C)N=Nc1ccc2nc[nH]c2c1`, -1.48%; for `Cc1ccc(-c2nc3c(C)cc(Br)cn3c2Cc2ccccc2)cc1`, -3.35%.
